The list is not random: actives were taken first. Their share in the collection is about 5.3%.
T cruzi repl = blocks replication of Trypanosoma cruzi. AID 1885. T. cruzi beta-gal in NIH3T3, luminescence, 90 h. inhibition, % (concentration not given with the values). 300,000 compounds, 1.4% hits;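 active = mean inhibition across valid replicates above about 55%, limit read from the data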;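 note: signal also drops with host cell toxicity which is not excluded here; 0% = plate median of DMSO wells and 100% = zero luminescence signal; higher percent means less beta-gal luminescence so fewer parasites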
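assay system = mouse NIH/3T3 fibroblasts infected with β-gal-expressing T. cruzi Tulahuen C4 | input = 5,000 NIH/3T3 host cells per well | buffer or medium = DMEM plus 2% FBS | timing = 3 h host attachment, then at least 90 h co-culture | measured by = GalScreen luminescence, 60 min | evaluation = luminescence reflecting intracellular parasite burden, expressed as percent inhibition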
CSC inhib = cancer stem cell inhibition | cancer stem cell-like cells viability, luminescence | 300,000 compounds, 1.1% hits | inhibition, % at 7.5 µM; in the data active = inhibition above about 75%; tested in HMLE shEcad cells
Mdm2 MdmX PPI = human Mdm2/MdmX binding inhibition | SaOS-2 split-luciferase Mdm2/MdmX complementation, luminescence | inhibition, % at 8 µM | 330,000 compounds, 3% hits | AID 485346;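 active = inhibition of at least 50% at 8 µM in the primary screen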
Target sequence (O15151 whole entry, looked up): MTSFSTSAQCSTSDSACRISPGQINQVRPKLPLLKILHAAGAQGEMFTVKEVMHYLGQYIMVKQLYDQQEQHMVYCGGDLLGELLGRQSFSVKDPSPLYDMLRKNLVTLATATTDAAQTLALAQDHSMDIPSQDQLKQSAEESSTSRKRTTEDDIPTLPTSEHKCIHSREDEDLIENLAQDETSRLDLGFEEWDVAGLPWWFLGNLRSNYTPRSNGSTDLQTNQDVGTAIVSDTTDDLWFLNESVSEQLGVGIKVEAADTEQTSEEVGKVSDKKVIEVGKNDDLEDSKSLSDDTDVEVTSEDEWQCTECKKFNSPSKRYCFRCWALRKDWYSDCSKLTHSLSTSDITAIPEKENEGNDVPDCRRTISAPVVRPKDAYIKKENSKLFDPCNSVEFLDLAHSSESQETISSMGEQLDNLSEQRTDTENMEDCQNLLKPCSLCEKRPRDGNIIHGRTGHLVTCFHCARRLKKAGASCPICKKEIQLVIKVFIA
Target sequence (Q00987 whole entry, looked up): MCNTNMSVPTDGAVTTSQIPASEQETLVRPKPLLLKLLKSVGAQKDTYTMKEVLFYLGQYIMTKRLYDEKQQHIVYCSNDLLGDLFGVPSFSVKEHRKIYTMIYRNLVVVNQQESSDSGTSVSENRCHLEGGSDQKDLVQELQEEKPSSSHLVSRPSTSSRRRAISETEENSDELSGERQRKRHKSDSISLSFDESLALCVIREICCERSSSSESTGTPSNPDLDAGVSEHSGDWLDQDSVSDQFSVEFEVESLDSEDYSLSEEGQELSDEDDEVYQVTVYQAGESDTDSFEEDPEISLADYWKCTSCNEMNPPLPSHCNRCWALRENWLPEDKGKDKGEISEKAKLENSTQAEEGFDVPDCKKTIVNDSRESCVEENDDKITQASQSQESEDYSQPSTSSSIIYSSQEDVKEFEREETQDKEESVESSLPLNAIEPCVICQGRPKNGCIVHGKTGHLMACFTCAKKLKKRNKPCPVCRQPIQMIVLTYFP
Calb FLC = C. albicans growth modulation with fluconazole; growth inhibition, % (test concentration not listed); 300,000 compounds, 0.57% hits; C. albicans CaCi-2 + fluconazole, Alamar Blue growth, 48 h; AID 1979;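 active = growth inhibition above about 58% in most replicates, limit read from the data, passing the limit was not always enough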;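 note: all wells also contain fluconazole at 8 µg/ml as a sub-toxic cotreatment; 0% = median of DMSO wells and 100% = median of geldanamycin control wells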
NLRP3 yeast inh = blocks the NALP3 inflammasome reconstituted in yeast; Yeast reconstituted NLRP3/ASC/caspase-1, beta-gal luminescence, 24 h; inhibition, % at 10 µM; 330,000 compounds, 0.39% hits;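 active = inhibition of 50% or more; inactive = inhibition below 50%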;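 note: plate controls were induced DMSO wells for no effect and uninduced yeast grown without galactose for full effect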
Beta cell apopt = blocks beta cell apoptosis. INS-1E cytokine-induced death, ATP luminescence, 48 h; percent of positive-control rescue, neutral wells zero. protection from apoptosis, % (test concentration not listed). 300,000 compounds, 0.8% hits;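 active = Every replicate reaches about 75%, or at least half do and their mean reaches it too, limit read from the data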;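 note: 0% = cytokine-treated negative control wells and 100% = positive control rescue; higher means more ATP so stronger rescue from cytokine killing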
Mdm2 MdmX conf = confirmation of human Mdm2/MdmX interaction inhibitors; 10,000 compounds, 55% hits; Mdm2-MdmX binding, luminescent assay; inhibition, % at 8 µM; shares compounds with Mdm2 MdmX PPI; in the data active = inhibition above about 40%
Full FLuc ctr = full-length luciferase inhibition in Mdm2/MdmX counter-screen; shares compounds with Mdm2 MdmX PPI; SaOS-2 full-length luciferase counterscreen, luminescence; inhibition, % at 8 µM; 6,200 compounds, 77% hits; AID 504607;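 active = mean inhibition at 8 µM reaching about 37%, which flags the compound as non-specific, limit read from the data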;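 note: p53-null SaOS-2 cells with luciferase driven by a doxycycline-inducible promoter; compound on cells about two nights before reading with doxycycline added after day one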
Starred values were filed as active, the others as inactive; ? = inconclusive; . = not tested or not shown.

SMILES | T cruzi repl | CSC inhib | Mdm2 MdmX PPI | Calb FLC | NLRP3 yeast inh | Beta cell apopt | Mdm2 MdmX conf | Full FLuc ctr
Cc1cc(Sc2nnc(/N=C/N(C)C)s2)c2ccccc2n1 | . | 62 | 41 | 62 | 47 | . | . | .
Nc1nc(Cl)nc2c1ncn2[C@H]1C[C@H](O)[C@@H](CO)O1 | 21 | 76* | 87* | . | -4 | 31 | 74* | 22
CCN1C(=NCCc2ccc(Br)cc2)N[C@@H](c2ccccc2)[C@H](C(=O)OC)[C@H]1C | . | 26 | 52* | . | 16 | 1 | 14 | .
CCCCCc1cc(=O)oc2c(C(CCN3CCCC(C)C3)c3cc(OC)c(OC)c(OC)c3)c(OC)cc(OC)c12 (centres undefined) | 50 | 102* | 100* | -5 | 23 | 110* | 52* | 43*
COC(=O)C1=C(C)OC(N)=C(C#N)C1c1ccccc1 (centres undefined) | -3 | -1 | 3 | 10 | 11 | 1 | . | .
[O-]C1=N/[N+](=C/c2ccc(Cl)cc2)CC1 | -4 | -16 | -3 | -2 | -13 | 2 | . | .
Cc1ccc(OC(=O)c2ccc(Cl)c([N+](=O)[O-])c2)cn1 | -17 | 6 | -6 | 12 | 10 | 0 | . | .
O=Nc1c(-c2ccccc2)[nH]n(-c2ccccc2)c1=O | 27 | -1 | 19 | 3 | 27 | -16 | . | .
CC(NC(=O)c1cc(-c2ccc(Br)cc2)on1)c1ccccc1 (centres undefined) | 13 | 13 | 54* | 2 | 0 | -4 | 8 | .
C[C@H]1[C@H](C)CC[C@]2(C(=O)O)CC[C@]3(C)C(=CC[C@@H]4[C@@]5(C)C[C@@H](O)[C@H](O)C(C)(C)[C@@H]5CC[C@]43C)[C@H]12 | 17 | 95* | 68* | 0 | -1 | 2 | 25 | .
O=C(Cc1ccc(N2CCNC2=O)cc1)N1CCCC(Nc2ccc(F)c(F)c2)C1 (centres undefined) | 22 | 83* | 54* | 2 | 20 | 2 | 75* | 56*
CN(C)c1ccc(C(=O)N/N=C/c2cc(Br)cc(Br)c2O)cc1 | 48 | 67 | 80* | 73 | -10 | 31 | 86* | 54*
N#CC1=C(N)N2C(=C(C#N)C1c1ccc(Br)cc1)Nc1ccccc12 (centres undefined) | -1 | 114* | 96* | 55 | -12 | 109* | 95* | 53*
CCC(=O)Nc1ccc(C(=O)Cn2ncc(Cl)c(Cl)c2=O)cc1 | 49 | ? | 86* | 8 | -5 | -29 | 63* | 43*
Cc1ccc(C)c(C2NC(=O)c3ccccc3N2)c1 (centres undefined) | -46 | 33 | 50* | -6 | -13 | 13 | 53* | 55*
COc1ccc(C2CC(c3ccccc3C(F)(F)F)=NN2c2ccc(S(N)(=O)=O)cc2)cc1 (centres undefined) | . | . | 67* | . | . | . | 62* | 70*
COc1ccc2nc(C)cc(NCc3cccc(C(F)(F)F)c3)c2c1 | 42 | . | 79* | -3 | 17 | 50 | 60* | 108*
Cc1oc(S(=O)(=O)N2CCCCC2)cc1NC(=O)Nc1ccc(Cl)cc1 | 10 | 14 | -11 | 1 | 14 | 3 | . | .
Nc1nc(N)nc(-c2ccc(Cl)c(Cl)c2)n1 | . | 0 | 50* | . | 30 | -16 | 35 | .
Nc1ccn([C@@H]2O[C@H](CO)[C@@H](O)C2O)c(=O)n1 (some centres undefined) | 0 | 52 | 65* | 4 | 13 | . | 70* | 47*
CC(=O)NC(CC(=O)OCC(=O)Nc1cc(S(=O)(=O)N2CCCCC2)ccc1C)c1ccccc1 (centres undefined) | . | -29 | 21 | . | 6 | -6 | . | .
CC1CCC/C=C/C(=O)c2c(O)cc(O)cc2CC(=O)O1 (centres undefined) | 30 | 40 | 100* | 1 | 25 | 23 | 98* | 56*
CCCCN1C(=O)/C(=C/C=C2\Oc3ccccc3N2CC)SC1=S | 12 | . | . | 17 | . | . | . | .
CCn1cc([N+](=O)[O-])c(C(=O)N2N=C(c3ccc(O)c(OC)c3)CC2c2ccccc2O)n1 (centres undefined) | 16 | 12 | 21 | 28 | 17 | -4 | . | .
Cc1ccccc1NC1=C/C(=N\S(=O)(=O)c2ccc(C(=O)O)cc2)c2ccccc2C1=O | 42 | . | 85* | 32 | 42 | 107* | 22 | .
SMILES | T cruzi repl | CSC inhib | Mdm2 MdmX PPI | Calb FLC | NLRP3 yeast inh | Beta cell apopt | Mdm2 MdmX conf | Full FLuc ctr
Cc1cccc(C(=O)N[C@H](C(=O)Nc2ncc(C)s2)C(C)C)c1 | 0 | 79* | 68* | -20 | 27 | 76* | 64* | 99*
CCc1nc(N)nc(N)c1-c1ccc(Cl)cc1 | 21 | . | 51* | -6 | 14 | . | 17 | .
O=C(Cn1c(=O)n(Cc2ccco2)c(=O)c2c3c(sc21)CCCCC3)c1ccccc1 | -2 | 12 | -11 | -6 | 0 | -6 | . | .
CC(=O)OCCN1C(=O)c2cccnc2C1=O | -6 | -3 | 17 | 3 | 10 | 0 | . | .
CCC(C)Nc1ccc(NC(C)CC)cc1 (centres undefined) | . | 82* | 97* | . | 5 | 109* | 68* | 18
C=CCNc1nc(-c2c(C)nc3ncccn23)cs1 | -3 | -33 | 9 | -1 | 19 | -9 | . | .
O=C(Cn1cnc2c(nnn2Cc2ccc(Cl)cc2)c1=O)NC1CCCC1 | -7 | -8 | -25 | -5 | -12 | 6 | . | .
Cc1ccc(S(=O)(=O)N2CCCC2C(=O)O)s1 (centres undefined) | 1 | -9 | -10 | 5 | 3 | -6 | . | .
Cc1[nH]n(C2=NCCS2)c(=O)c1N=Nc1cccc(C(F)(F)F)c1 | 60* | 50 | 56* | 22 | 45 | 94* | 56* | 36*
C[C@H](CO)N1C[C@H](C)[C@@H](CN(C)C(=O)Nc2ccc3c(c2)OCO3)Oc2c(NC(=O)Nc3ccc(C(F)(F)F)cc3)cccc2C1=O | . | 39 | 80* | . | 21 | 3 | 69* | 68*
COc1cc(/C=C(\C#N)C(=O)Nc2cc(C(F)(F)F)ccc2Cl)ccc1OCC(=O)Nc1cccc(C(F)(F)F)c1 | -4 | -3 | 20 | -13 | 17 | -1 | . | .
CN(C)/C=C/c1c([N+](=O)[O-])c2ccc(O)cc2n1-c1ccccc1 | -27 | -8 | 61* | 2 | -9 | -17 | 68* | 54*
Cc1ccc(C)n1-n1c(C)nc2sc(-c3ccccc3)cc2c1=O | 11 | 12 | -15 | -8 | 20 | 7 | . | .
O=c1cc(N2CCCCC2)c(-c2ccccc2)nn1Cc1c(Cl)cccc1Cl | 42 | 104* | 56* | 12 | 13 | 16 | 32 | .
C=CCc1cc(Cl)ccc1OCCCNC(C)C | 47 | 17 | 14 | -15 | 14 | 10 | . | .
Cc1c(CN(C)C)c2c(n1Cc1ccccc1)C(=O)c1ccc(Br)cc1-2 | 21 | 13 | 77* | -14 | 40 | 11 | 61* | 30
COc1cccc(-c2nc(C(=O)NCC3CCCO3)cc3c2[nH]c2ccccc23)c1 (centres undefined) | 38 | 30 | 65* | 20 | 17 | 33 | 25 | .

High-throughput results as filed in PubChem.
